What was measured:
[1] = biological target: Insulin-like growth factor 1 receptor (Homo sapiens) (UniProt P08069); assay: Inhibition of tyrosine phosphorylation of IGF1R in human Hep3B cells assessed as decrease of phosphorylated IGF1R level after 12 hrs by Western blotting; type: cell-based; conditions: Hep 3B2
Procedure, shortened: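 Hep3B cells were exposed to a range of concentrations for 12 h at 37 C, with DMSO as vehicle control. They were lysed in Tris-HCl pH 7.9 buffer containing Triton X-100, SDS, NaF, orthovanadate and protease inhibitors, then centrifuged. Lysates were immunoblotted with anti-pY1135/1136-IGF-1R, and IGF-1R β-subunit served as loading control.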

HOP-92 = assay: Growth inhibition of human HOP92 cells; type: functional
OVCAR-3 = assay: Growth inhibition of human OVCAR-3 cells; type: functional
786-0 = assay: Growth inhibition of human 786-0 cells; type: functional
OVCAR-5 = assay: Growth inhibition of human OVCAR5 cells; type: functional
SNB-75 = assay: Growth inhibition of human SNB75 cells; type: functional
KM12 = assay: Growth inhibition of human KM12 cells; type: functional
SR = assay: Growth inhibition of human SR cells; type: functional
SN12C = assay: Growth inhibition of human SN12C cells; type: functional
IGROV-1 = assay: Growth inhibition of human IGROV1 cells; type: functional
MOLT-4 = assay: Growth inhibition of human MOLT4 cells; type: functional
[2] = biological target: cGMP-specific 3',5'-cyclic phosphodiesterase (Homo sapiens) (UniProt O76074); assay: Inhibition of human PDE5 at 10 uM
NCI-H522 = assay: Growth inhibition of human NCI-H522 cells; type: functional
NCI/ADR-RES = assay: Growth inhibition of human NCI/ADR-RES cells; type: functional
SK-OV-3 = assay: Growth inhibition of human SKOV3 cells; type: functional
SK-MEL-5 = assay: Growth inhibition of human SK-MEL-5 cells; type: functional
MCF7 = assay: Growth inhibition of human MCF7 cells; type: functional
NCI-H226 = assay: Growth inhibition of human NCI-H226 cells; type: functional
UACC-62 = assay: Growth inhibition of human UACC62 cells; type: functional
[3] = biological target: Phosphodiesterase 4 (Homo sapiens) (UniProt P27815+Q08499+Q07343+Q08493); assay: Inhibition of human PDE4 at 10 uM; type: protein assay
RXF 393 = assay: Growth inhibition of human RXF393 cells; type: functional
HT-29 = assay: Growth inhibition of human HT-29 cells; type: functional
[4] = biological target: Tyrosine-protein kinase Yes (Homo sapiens) (UniProt P07947); assay: Inhibition of human YES1 at 10 uM
Sequence of Tyrosine-protein kinase Yes (Homo sapiens) (P07947 2-543 limits assumed): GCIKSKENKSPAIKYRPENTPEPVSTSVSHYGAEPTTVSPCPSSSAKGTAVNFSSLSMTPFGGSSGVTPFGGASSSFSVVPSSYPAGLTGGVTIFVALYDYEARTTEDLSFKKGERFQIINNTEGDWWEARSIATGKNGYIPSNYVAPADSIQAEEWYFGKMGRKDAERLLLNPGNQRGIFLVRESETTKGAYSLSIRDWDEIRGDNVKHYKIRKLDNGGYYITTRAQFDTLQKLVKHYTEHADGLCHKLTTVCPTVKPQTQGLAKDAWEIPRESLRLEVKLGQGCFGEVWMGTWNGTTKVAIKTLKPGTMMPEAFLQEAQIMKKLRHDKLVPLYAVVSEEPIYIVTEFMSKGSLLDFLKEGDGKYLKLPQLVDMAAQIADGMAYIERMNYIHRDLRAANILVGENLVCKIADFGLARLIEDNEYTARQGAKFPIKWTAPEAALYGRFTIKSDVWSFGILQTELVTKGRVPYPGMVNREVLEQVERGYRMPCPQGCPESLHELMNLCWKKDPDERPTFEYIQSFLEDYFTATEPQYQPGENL

HL-60(TB) = assay: Growth inhibition of human HL-60(TB) cells; type: functional
HCT-15 = assay: Growth inhibition of human HCT15 cells; type: functional
K562 = assay: Growth inhibition of human K562 cells; type: functional
UO-31 = assay: Growth inhibition of human UO31 cells; type: functional
SK-MEL-2 = assay: Growth inhibition of human SK-MEL-2 cells; type: functional
MDA-MB-468 = assay: Growth inhibition of human MDA-MB-468 cells; type: functional
T47D = assay: Growth inhibition of human T47D cells; type: functional
SF-268 = assay: Growth inhibition of human SF268 cells; type: functional
CCRF-CEM = assay: Growth inhibition of human CCRF-CEM cells; type: functional
DU-145 = assay: Growth inhibition of human DU145 cells; type: functional
U-251 = assay: Growth inhibition of human U251 cells; type: functional
M14 = assay: Growth inhibition of human M14 cells; type: functional
A498 = assay: Growth inhibition of human A498 cells; type: functional
OVCAR-8 = assay: Growth inhibition of human OVCAR8 cells; type: functional
UACC-257 = assay: Growth inhibition of human UACC257 cells; type: functional
HCC 2998 = assay: Growth inhibition of human HCC2998 cells; type: functional
UGT1A1 = UGT1A1 (Homo sapiens, UniProt P22309); assay: Inhibition of human UGT1A1 at 10 uM
Sequence of UGT1A1 (P22309 whole entry): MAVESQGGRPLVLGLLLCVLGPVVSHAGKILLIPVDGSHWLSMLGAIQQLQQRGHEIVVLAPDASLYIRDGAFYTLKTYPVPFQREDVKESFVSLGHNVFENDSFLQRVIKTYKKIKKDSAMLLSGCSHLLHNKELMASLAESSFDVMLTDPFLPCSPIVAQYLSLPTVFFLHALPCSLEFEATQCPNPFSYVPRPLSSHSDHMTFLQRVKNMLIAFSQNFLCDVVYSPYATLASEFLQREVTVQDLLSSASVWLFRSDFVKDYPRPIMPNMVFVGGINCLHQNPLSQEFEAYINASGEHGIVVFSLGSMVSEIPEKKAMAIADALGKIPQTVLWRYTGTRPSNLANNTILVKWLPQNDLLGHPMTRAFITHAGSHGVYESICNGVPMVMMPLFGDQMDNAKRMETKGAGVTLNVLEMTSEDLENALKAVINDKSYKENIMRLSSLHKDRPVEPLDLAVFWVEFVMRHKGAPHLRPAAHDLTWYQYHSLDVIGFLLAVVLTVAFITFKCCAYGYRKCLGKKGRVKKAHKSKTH

PC-3 = assay: Growth inhibition of human PC3 cells; type: functional
[5] = read-out: pLC50 (the source's name) (converted)

Sequence of Insulin-like growth factor 1 receptor (Homo sapiens) (P08069 31-736 limits assumed): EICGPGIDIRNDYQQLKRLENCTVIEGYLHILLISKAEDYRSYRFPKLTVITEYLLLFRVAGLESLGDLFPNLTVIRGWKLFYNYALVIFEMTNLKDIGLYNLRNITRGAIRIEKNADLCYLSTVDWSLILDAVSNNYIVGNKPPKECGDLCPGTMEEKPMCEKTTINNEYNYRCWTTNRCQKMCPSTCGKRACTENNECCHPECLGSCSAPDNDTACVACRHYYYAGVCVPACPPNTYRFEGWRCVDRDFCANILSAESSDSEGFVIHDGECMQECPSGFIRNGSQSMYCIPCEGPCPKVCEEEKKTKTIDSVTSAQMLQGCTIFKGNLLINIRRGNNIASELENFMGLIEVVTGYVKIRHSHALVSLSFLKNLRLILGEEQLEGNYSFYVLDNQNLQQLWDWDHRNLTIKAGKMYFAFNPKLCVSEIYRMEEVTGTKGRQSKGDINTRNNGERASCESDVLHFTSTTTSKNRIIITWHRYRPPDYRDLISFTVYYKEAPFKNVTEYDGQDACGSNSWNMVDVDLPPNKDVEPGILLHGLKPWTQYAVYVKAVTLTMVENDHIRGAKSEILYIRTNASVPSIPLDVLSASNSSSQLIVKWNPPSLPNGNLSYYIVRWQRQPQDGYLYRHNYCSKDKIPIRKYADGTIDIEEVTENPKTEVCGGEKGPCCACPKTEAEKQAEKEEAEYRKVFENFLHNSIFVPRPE
Sequence of Insulin-like growth factor 1 receptor (Homo sapiens) (P08069 741-1367 limits assumed): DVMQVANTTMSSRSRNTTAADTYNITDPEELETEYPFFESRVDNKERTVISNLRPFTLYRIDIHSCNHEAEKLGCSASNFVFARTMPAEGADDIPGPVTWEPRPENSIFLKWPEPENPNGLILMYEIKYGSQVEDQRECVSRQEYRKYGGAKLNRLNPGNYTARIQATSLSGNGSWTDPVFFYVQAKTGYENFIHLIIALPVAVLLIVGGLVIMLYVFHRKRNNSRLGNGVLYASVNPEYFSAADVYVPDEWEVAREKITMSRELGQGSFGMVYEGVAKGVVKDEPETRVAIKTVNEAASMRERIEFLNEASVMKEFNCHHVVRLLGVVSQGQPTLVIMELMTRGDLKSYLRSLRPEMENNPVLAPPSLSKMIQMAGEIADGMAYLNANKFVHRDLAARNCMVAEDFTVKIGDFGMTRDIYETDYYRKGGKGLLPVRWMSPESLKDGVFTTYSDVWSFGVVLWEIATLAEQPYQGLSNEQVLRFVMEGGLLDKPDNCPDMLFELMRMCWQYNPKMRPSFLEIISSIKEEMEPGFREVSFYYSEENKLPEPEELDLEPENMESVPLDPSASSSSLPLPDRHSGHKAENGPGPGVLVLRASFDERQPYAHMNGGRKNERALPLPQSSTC

## COc1ccc2[nH]c(-c3cccc(F)c3)cc(=O)c2c1O
[1]
  inhibition: Dose-dependent effect
HOP-92
  GI50: 4.9 µM
HOP-92; [5]
  CC50: > 100 µM
HOP-92; read-out: pTGI (converted)
  TGI: 36.3 µM
OVCAR-3
  GI50: 0.0191 µM
OVCAR-3; [5]
  CC50: 30.2 µM
OVCAR-3; read-out: pTGI (converted)
  TGI: 0.0407 µM
786-0
  GI50: 0.0501 µM
786-0; [5]
  CC50: 89.1 µM
786-0; read-out: pTGI (converted)
  TGI: 16.2 µM
OVCAR-5; [5]
  CC50: 46.8 µM
OVCAR-5; read-out: pTGI (converted)
  TGI: 15.8 µM
SNB-75
  GI50: 0.0151 µM
SNB-75; [5]
  CC50: 44.7 µM
SNB-75; read-out: pTGI (converted)
  TGI: 0.0589 µM
KM12
  GI50: 0.0275 µM
KM12; [5]
  CC50: 5.5 µM
KM12; read-out: pTGI (converted)
  TGI: 0.151 µM
SR
  GI50: 0.012 µM
SR; [5]
  CC50: > 100 µM
SR; read-out: pTGI (converted)
  TGI: 0.0676 µM
SN12C
  GI50: 0.0617 µM
SN12C; [5]
  CC50: > 100 µM
SN12C; read-out: pTGI (converted)
  TGI: 38 µM
IGROV-1
  GI50: 0.0269 µM
IGROV-1; read-out: pTGI (converted)
  TGI: 0.0933 µM
MOLT-4
  GI50: 0.0479 µM
MOLT-4; [5]
  CC50: > 100 µM
MOLT-4; read-out: pTGI (converted)
  TGI: 19.1 µM
[2]
  inhibition: 57%
NCI-H522
  GI50: 0.0144 µM
NCI-H522; [5]
  CC50: 0.0977 µM
NCI-H522; read-out: pTGI (converted)
  TGI: 0.038 µM
NCI/ADR-RES
  GI50: 0.0209 µM
NCI/ADR-RES; [5]
  CC50: 40.7 µM
NCI/ADR-RES; read-out: pTGI (converted)
  TGI: 0.0537 µM
SK-OV-3
  GI50: 0.0355 µM
SK-OV-3; [5]
  CC50: 37.2 µM
SK-OV-3; read-out: pTGI (converted)
  TGI: 10.7 µM
SK-MEL-5
  GI50: 0.0295 µM
SK-MEL-5; [5]
  CC50: 18.2 µM
SK-MEL-5; read-out: pTGI (converted)
  TGI: 0.2 µM
MCF7
  GI50: 0.0302 µM
MCF7; [5]
  CC50: > 100 µM
MCF7; read-out: pTGI
  TGI: > 100 µM
NCI-H226
  GI50: 1.82 µM
NCI-H226; [5]
  CC50: > 100 µM
NCI-H226; read-out: pTGI (converted)
  TGI: 31.6 µM
UACC-62
  GI50: 0.0309 µM
UACC-62; [5]
  CC50: 93.3 µM
UACC-62; read-out: pTGI (converted)
  TGI: 20 µM
[3]
  inhibition: 55%
RXF 393
  GI50: 0.0174 µM
RXF 393; [5]
  CC50: 56.2 µM
RXF 393; read-out: pTGI (converted)
  TGI: 0.0457 µM
HT-29
  GI50: 0.0288 µM
HT-29; [5]
  CC50: 15.5 µM
HT-29; read-out: pTGI (converted)
  TGI: 0.0759 µM
[4]
  inhibition: 68%
HL-60(TB)
  GI50: 0.0224 µM
HL-60(TB); [5]
  CC50: > 100 µM
HL-60(TB); read-out: pTGI (converted)
  TGI: 0.0631 µM
HCT-15
  GI50: 0.0355 µM
HCT-15; [5]
  CC50: > 100 µM
HCT-15; read-out: pTGI (converted)
  TGI: 14.8 µM
K562
  GI50: 0.024 µM
K562; [5]
  CC50: > 100 µM
K562; read-out: pTGI (converted)
  TGI: 0.204 µM
UO-31
  GI50: 0.0513 µM
UO-31; [5]
  CC50: 39.8 µM
UO-31; read-out: pTGI (converted)
  TGI: 10.2 µM
SK-MEL-2
  GI50: 0.0724 µM
SK-MEL-2; [5]
  CC50: 77.6 µM
SK-MEL-2; read-out: pTGI (converted)
  TGI: 15.8 µM
MDA-MB-468
  GI50: 0.0398 µM
MDA-MB-468; [5]
  CC50: 0.851 µM
MDA-MB-468; read-out: pTGI (converted)
  TGI: 0.219 µM
T47D
  GI50: 0.0282 µM
T47D; [5]
  CC50: 87.1 µM
SF-268
  GI50: 0.0617 µM
SF-268; [5]
  CC50: 89.1 µM
SF-268; read-out: pTGI (converted)
  TGI: 15.5 µM
CCRF-CEM
  GI50: 0.0347 µM
CCRF-CEM; [5]
  CC50: > 100 µM
CCRF-CEM; read-out: pTGI
  TGI: > 100 µM
DU-145
  GI50: 0.0209 µM
DU-145; [5]
  CC50: 33.9 µM
DU-145; read-out: pTGI (converted)
  TGI: 0.0525 µM
U-251
  GI50: 0.0427 µM
U-251; [5]
  CC50: 55 µM
U-251; read-out: pTGI (converted)
  TGI: 14.5 µM
M14
  GI50: 0.0191 µM
M14; [5]
  CC50: 70.8 µM
A498
  GI50: 0.0246 µM
A498; [5]
  CC50: 41.7 µM
A498; read-out: pTGI (converted)
  TGI: 0.209 µM
OVCAR-8
  GI50: 0.0562 µM
OVCAR-8; [5]
  CC50: 81.3 µM
OVCAR-8; read-out: pTGI (converted)
  TGI: 16.2 µM
UACC-257
  GI50: 0.0339 µM
UACC-257; [5]
  CC50: > 100 µM
UACC-257; read-out: pTGI
  TGI: > 100 µM
HCC 2998
  GI50: 0.0324 µM
HCC 2998; [5]
  CC50: 16.2 µM
HCC 2998; read-out: pTGI (converted)
  TGI: 0.0661 µM
UGT1A1
  inhibition at 10 µM: 86%
PC-3
  GI50: 0.0324 µM
PC-3; [5]
  CC50: 70.8 µM
PC-3; read-out: pTGI (converted)
  TGI: 15.5 µM

Reference: ChEMBL document CHEMBL1275391, “Design, synthesis, and preclinical evaluation of new 5,6- (or 6,7-) disubstituted-2-(fluorophenyl)quinolin-4-one derivatives as potent antitumor agents” (J Med Chem, 2010)
